In ChEMBL document CHEMBL1139744, “Rapid synthesis of 4-benzylidene and 4-[bis-(4-methoxyphenyl)-methylene-2-substituted phenyl-benzopyrans as potential selective estrogen receptor modulators (SERMs) using McMurry coupling reaction” (Bioorg Med Chem Lett, 2006):
Calls of active or inactive are those of the source. No cut-off for these calls is given here.

Key:
[1] = biological target: T1, Estrogen receptor (Rattus norvegicus) (UniProt P06211); assay: Displacement of [3H]estradiol from ER in rat uterus […] relative to estradiol
T1 sequence (whole entry): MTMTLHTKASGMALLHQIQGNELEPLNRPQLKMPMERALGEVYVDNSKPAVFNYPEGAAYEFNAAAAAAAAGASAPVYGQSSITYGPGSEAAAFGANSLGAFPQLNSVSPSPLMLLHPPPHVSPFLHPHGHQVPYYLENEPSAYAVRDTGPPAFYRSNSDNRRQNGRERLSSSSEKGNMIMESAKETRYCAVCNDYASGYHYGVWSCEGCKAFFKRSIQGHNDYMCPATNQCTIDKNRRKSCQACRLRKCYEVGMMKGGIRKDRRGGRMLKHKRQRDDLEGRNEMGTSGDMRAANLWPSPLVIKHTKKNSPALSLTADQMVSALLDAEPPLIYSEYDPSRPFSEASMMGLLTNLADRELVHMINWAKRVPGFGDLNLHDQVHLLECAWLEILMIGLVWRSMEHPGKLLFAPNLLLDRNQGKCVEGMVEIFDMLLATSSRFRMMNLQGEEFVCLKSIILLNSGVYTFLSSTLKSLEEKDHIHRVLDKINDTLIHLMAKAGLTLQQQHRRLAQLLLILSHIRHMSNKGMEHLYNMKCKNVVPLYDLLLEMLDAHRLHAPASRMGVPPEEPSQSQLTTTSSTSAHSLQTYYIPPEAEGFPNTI

[2] = system: Rattus norvegicus; assay: Agonist activity at ER receptor assessed as increase in uterine weight of Sprague-Dawley rat at 10 mg/kg/day, po relative to control; assay type: functional
Procedure, shortened: (§1)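 Immature female rats were dosed orally once daily on days 28–30 of age, with a vehicle-only control group. At autopsy on day 31, 24 h after the last dose, a vaginal smear was taken and the uterus was excised, blotted and weighed fresh. Agonism was judged by uterine weight gain, vaginal opening and cornification versus vehicle. Values are means ± SEM, n≥6 per group.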

[3] = system: MCF7; assay: Antiproliferative activity against MCF7 cells […] after 48 hrs; assay type: functional; settings: Homo sapiens; for IC50: MCF7, 48 h
Procedure, shortened: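 MCF-7 cells were trypsinized (0.05% trypsin–EDTA), plated at 10⁴ cells/well in MEM at pH 7.4, and left to attach for 24 h at 37 °C under CO₂. Compounds in ethanol/DMSO were added and incubated 48 h. Cells were fixed with cold 10% TCA for 1 h at 4 °C, stained with 0.4% SRB in 1% acetic acid for 30 min, and the stain was extracted with Tris base at pH 10.5. OD was read at 560 nm.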

[4] = system: Rattus norvegicus; assay: Antagonist activity at ER receptor assessed as inhibition of 17-alpha-ethynylestradiol-induced increase in uterine weight of Sprague-Dawley rat at 10 mg/kg/day, po; assay type: functional; settings: for inhibition in vivo at 10 mg/kg/day: Rattus norvegicus, Sprague-Dawley
Procedure, shortened: (§2)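 Oral dosing was given alongside 17α-ethynylestradiol (0.02 mg/kg) in rats, with vehicle and EE-alone groups. Fresh uterine weight was expressed as percent of the EE-alone group. Values are means ± SEM of at least six animals per group. Significance was tested against the corresponding EE-alone group (P<0.05, P<0.01).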

[5] = system: Rattus norvegicus; assay: Agonist activity at ER receptor assessed as increase in uterine weight of Sprague-Dawley rat at 10 mg/kg/day, po; assay type: functional
Procedure, shortened: as §1

[6] = system: Rattus norvegicus; assay: Antagonist activity at ER receptor assessed as inhibition of increase in uterine weight of Sprague-Dawley rat at 10 mg/kg/day, po relative to 17-alpha-ethynylestradiol; assay type: functional; set-up: scale not given: the % may be the effect or the level left
Procedure, shortened: as §2

[7] = system: Rattus norvegicus; assay: Antagonist activity at ER receptor assessed as inhibition of 17-alpha-ethynylestradiol-induced increase in uterine weight of Sprague-Dawley rat at 3 mg/kg/day, po; assay type: functional
Procedure, shortened: as §2

[8] = system: Rattus norvegicus; assay: Agonist activity at ER receptor assessed as increase in uterine weight of Sprague-Dawley rat at 3 mg/kg/day, po relative to control; assay type: functional
Procedure, shortened: as §1

[9] = system: MCF7; assay: Antiproliferative activity against MCF7 cells at 3 mg/kg/day after 48 hrs; settings: Homo sapiens, MCF7, 48 h
[10] = system: Rattus norvegicus; assay: Agonist activity at ER receptor assessed as increase in uterine weight of Sprague-Dawley rat at 3 mg/kg/day, po; assay type: functional
Procedure, shortened: as §1

[11] = system: Rattus norvegicus; assay: Antagonist activity at ER receptor assessed as inhibition of increase in uterine weight of Sprague-Dawley rat at 3 mg/kg/day, po relative to 17-alpha-ethynylestradiol; assay type: functional; set-up: scale not given: the % may be the effect or the level left
Procedure, shortened: as §2

[12] = system: Rattus norvegicus; assay: Activity at ER receptor assessed as additive effect on 17-alpha-ethynylestradiol-induced increase in uterine weight of Sprague-Dawley rat at 10 mg/kg/day, po; assay type: functional
Procedure, shortened: as §2

[13] = system: Rattus norvegicus; assay: Agonist activity at ER receptor assessed as increase in uterine weight in Sprague-Dawley rat at 0.02 mg/kg/day, po; assay type: functional
Procedure, shortened: as §1

[14] = system: Rattus norvegicus; assay: Antagonist activity at ER receptor assessed as increase in uterine weight in Sprague-Dawley rat at 0.02 mg/kg/day, po; assay type: functional
[15] = system: Rattus norvegicus; assay: Agonist activity at ER receptor assessed as increase in uterine weight of Sprague-Dawley rat at 0.02 mg/kg/day, po relative to control; assay type: functional
Procedure, shortened: as §1

| SMILES | RBA [1] [%] | Activity [2] [%] | Activity [3] | Activity [4] [mg] | inhibition in vivo at 10 mg/kg/day [4] [%] | Activity [5] [mg] | IC50 [3] [µM] | also measured |
| --- | --- | --- | --- | --- | --- | --- | --- | --- |
| COc1ccc2c(c1)OC(c1ccc(O)cc1)C/C2=C\c1ccc(OCc2ccccc2)cc1 (centres undefined) | 0.02 | 153 | inactive | 46.33 | 29 | 38.3 | – | Activity [6]: 29% |
| COc1ccc(C(=C2CC(c3ccc(OCCN(C)C)cc3)Oc3cc(OC)ccc32)c2ccc(OC)cc2)cc1 (centres undefined) | < 0.001 | – | inactive | – | – | – | – | – |
| COc1ccc(C(=C2CC(c3ccc(OCCN4CCCCC4)cc3)Oc3cc(OC)ccc32)c2ccc(OC)cc2)cc1 (centres undefined) | < 0.001 | 168 | – | 81.7 | 26 | 52.5 | 6.68 | – |
| COc1ccc(C(=C2CC(c3ccc(O)cc3)Oc3cc(OC)ccc32)c2ccc(OC)cc2)cc1 (centres undefined) | 0.097 | 86 | inactive | 70.33 | 17 | 26 | – | – |
| CC/C(=C(\c1ccccc1)c1ccc(OCCN(C)C)cc1)c1ccccc1 [TAMOXIFEN] | – | – | – | – | – | – | – | Activity [7]: 52.3 mg; inhibition in vivo at 3 mg/kg/day ([7]; Rattus norvegicus, Sprague-Dawley): 49%; Activity [8]: 155%; IC50 [9]: 5.09 µM; Activity [10]: 46.32 mg; Activity [11]: 49% |
| COc1ccc(/C=C2\CC(c3ccc(O)cc3)Oc3cc(OC)ccc32)cc1 (centres undefined) | 0.013 | 24 | – | 88.33 | – | 17.33 | 8.77 | Activity [12]: 88.33 mg |
| COc1ccc(/C=C2\CC(c3ccc(OCCN4CCCCC4)cc3)Oc3cc(OC)ccc32)cc1 (centres undefined) | 0.095 | 54 | – | 104.4 | 4 | 24.63 | 4.39 | – |
| COc1ccc(/C=C2\CC(c3ccc(OCCN4CCCC4)cc3)Oc3cc(OC)ccc32)cc1 (centres undefined) | 0.095 | 147 | – | 92.3 | 15 | 39.57 | 7.39 | – |
| COc1ccc(/C=C2\CC(c3ccc(OCCN(C)C)cc3)Oc3cc(OC)ccc32)cc1 (centres undefined) | 0.006 | 189 | – | 85.4 | 21 | 46.3 | 2 | – |
| C#C[C@]1(O)CC[C@H]2[C@@H]3CCc4cc(O)ccc4[C@H]3CC[C@@]21C [ETHINYL ESTRADIOL] | – | – | – | – | – | – | – | Activity [13]: 66.35 mg; Activity [14]: 66.35 mg; Activity [15]: 464% |
